Measured values as given in ChEMBL document CHEMBL1125136, “Quinolone antibacterial agents substituted at the 7-position with spiroamines. Synthesis and structure-activity relationships” (1990).
Values after ≈ are worked out from the molar mass of the structure shown.

Tested on: Klebsiella pneumoniae
Assay: Evaluated for minimum inhibitory concentration against gram-negative bacteria Klebsiella pneumoniae MGH-2
Type: functional
Settings: not given
Summary of the method: (§1)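 Broth microdilution MIC by standard technique. Values come from duplicate experiments and are stated as accurate to ±50%.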

Row | Compound | MIC
1 | CCn1cc(C(=O)O)c(=O)c2cc(F)c(N3CCC4(CCNC4)C3)nc21.Cl (centres undefined) | 3.1 µg/mL
2 | CCNCC1CCN(c2c(F)cc3c(=O)c(C(=O)O)cn(CC)c3c2F)C1 (centres undefined) [MERAFLOXACIN] | 0.2 µg/mL (≈ 0.527 µM)
3 | CC1COc2c(N3CCC4(CCN(C)C4)C3)c(F)c(N)c3c(=O)c(C(=O)O)cn1c23 (centres undefined) | 0.8 µg/mL (≈ 1.92 µM)
4 | O=C(O)c1cn(C2CC2)c2c(F)c(N3CCC4(CCNC4)C3)c(F)cc2c1=O (centres undefined) | 0.4 µg/mL (≈ 1.03 µM)
5 | CCn1cc(C(=O)O)c(=O)c2cc(F)c(N3CCNCC3)cc21 [NORFLOXACIN] | 0.2 µg/mL (≈ 0.626 µM)

Tested on: Pseudomonas aeruginosa
Assay: Evaluated for minimum inhibitory concentration against gram-negative bacteria Pseudomonas aeruginosa UI-18
Type: functional
Settings: not given
Summary of the method: as §1

Row | Compound | MIC
6 | CCn1cc(C(=O)O)c(=O)c2cc(F)c(N3CCC4(CCNC4)C3)nc21.Cl (centres undefined) | 0.8 µg/mL
7 | CCNCC1CCN(c2c(F)cc3c(=O)c(C(=O)O)cn(CC)c3c2F)C1 (centres undefined) [MERAFLOXACIN] | 1.6 µg/mL (≈ 4.22 µM)
8 | CC1COc2c(N3CCC4(CCN(C)C4)C3)c(F)c(N)c3c(=O)c(C(=O)O)cn1c23 (centres undefined) | 12.5 µg/mL (≈ 30 µM)
9 | O=C(O)c1cn(C2CC2)c2c(F)c(N3CCC4(CCNC4)C3)c(F)cc2c1=O (centres undefined) | 1.6 µg/mL (≈ 4.11 µM)
10 | CCn1cc(C(=O)O)c(=O)c2cc(F)c(N3CCNCC3)cc21 [NORFLOXACIN] | 0.8 µg/mL (≈ 2.51 µM)

Tested on: Escherichia coli
Assay: In vivo protective dose for mouse protection assay in Escherichia coli Vogel after peroral administration
Type: functional
Settings: po, read-out: PD50
Summary of the method: (§2)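 Female Charles River CD-1 mice were given an acute, lethal, systemic infection. A single dose of compound was given at the time of challenge, by the route stated in the line, with 16 animals per dose level. The read-out is the median protective dose (PD50, mg/kg). Per the footnote, values come from 16 animals per test, with a mean variation of ±34%.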

Row | Compound | ED50
11 | CCn1cc(C(=O)O)c(=O)c2cc(F)c(N3CCC4(CCNC4)C3)nc21.Cl (centres undefined) | > 100 mg/kg
12 | O=C(O)c1cn(C2CC2)c2c(F)c(N3CCC4(CCNC4)C3)c(F)cc2c1=O (centres undefined) | > 100 mg/kg

Tested on: Streptococcus pyogenes
Assay: Evaluated for minimum inhibitory concentration against gram-positive bacteria Streptococcus pyogenes C203
Settings: not given

Row | Compound | MIC
13 | CCn1cc(C(=O)O)c(=O)c2cc(F)c(N3CCC4(CCNC4)C3)nc21.Cl (centres undefined) | 0.2 µg/mL
14 | CCNCC1CCN(c2c(F)cc3c(=O)c(C(=O)O)cn(CC)c3c2F)C1 (centres undefined) [MERAFLOXACIN] | 0.1 µg/mL (≈ 0.264 µM)
15 | CC1COc2c(N3CCC4(CCN(C)C4)C3)c(F)c(N)c3c(=O)c(C(=O)O)cn1c23 (centres undefined) | 0.2 µg/mL (≈ 0.48 µM)
16 | O=C(O)c1cn(C2CC2)c2c(F)c(N3CCC4(CCNC4)C3)c(F)cc2c1=O (centres undefined) | 0.025 µg/mL (≈ 0.0642 µM)
17 | CCn1cc(C(=O)O)c(=O)c2cc(F)c(N3CCNCC3)cc21 [NORFLOXACIN] | 3.1 µg/mL (≈ 9.71 µM)

Tested on: Pseudomonas
Assay: Evaluated for minimum inhibitory concentration against gram-negative bacteria Pseudomonas rettgeri H1771
Type: functional
Settings: not given
Summary of the method: as §1

Row | Compound | MIC
18 | CCn1cc(C(=O)O)c(=O)c2cc(F)c(N3CCC4(CCNC4)C3)nc21.Cl (centres undefined) | 12.5 µg/mL
19 | CCNCC1CCN(c2c(F)cc3c(=O)c(C(=O)O)cn(CC)c3c2F)C1 (centres undefined) [MERAFLOXACIN] | 0.4 µg/mL (≈ 1.05 µM)
20 | CC1COc2c(N3CCC4(CCN(C)C4)C3)c(F)c(N)c3c(=O)c(C(=O)O)cn1c23 (centres undefined) | 6.3 µg/mL (≈ 15.1 µM)
21 | O=C(O)c1cn(C2CC2)c2c(F)c(N3CCC4(CCNC4)C3)c(F)cc2c1=O (centres undefined) | 0.8 µg/mL (≈ 2.05 µM)
22 | CCn1cc(C(=O)O)c(=O)c2cc(F)c(N3CCNCC3)cc21 [NORFLOXACIN] | 0.2 µg/mL (≈ 0.626 µM)

Tested on: Staphylococcus aureus
Assay: Evaluated for minimum inhibitory concentration against […] bacteria Staphylococcus aureus H228
Type: functional
Settings: not given
Summary of the method: as §1

Row | Compound | MIC
23 | CCn1cc(C(=O)O)c(=O)c2cc(F)c(N3CCC4(CCNC4)C3)nc21.Cl (centres undefined) | 3.1 µg/mL
24 | CCNCC1CCN(c2c(F)cc3c(=O)c(C(=O)O)cn(CC)c3c2F)C1 (centres undefined) [MERAFLOXACIN] | 0.1 µg/mL (≈ 0.264 µM)
25 | CC1COc2c(N3CCC4(CCN(C)C4)C3)c(F)c(N)c3c(=O)c(C(=O)O)cn1c23 (centres undefined) | 0.4 µg/mL (≈ 0.96 µM)
26 | O=C(O)c1cn(C2CC2)c2c(F)c(N3CCC4(CCNC4)C3)c(F)cc2c1=O (centres undefined) | 0.2 µg/mL (≈ 0.514 µM)
27 | CCn1cc(C(=O)O)c(=O)c2cc(F)c(N3CCNCC3)cc21 [NORFLOXACIN] | 3.1 µg/mL (≈ 9.71 µM)

Tested on: Enterobacter cloacae
Assay: Evaluated for minimum inhibitory concentration against gram-negative bacteria Enterobacter cloacae HA 2646
Type: functional
Settings: not given

Row | Compound | MIC
28 | CCn1cc(C(=O)O)c(=O)c2cc(F)c(N3CCC4(CCNC4)C3)nc21.Cl (centres undefined) | 0.8 µg/mL
29 | CCNCC1CCN(c2c(F)cc3c(=O)c(C(=O)O)cn(CC)c3c2F)C1 (centres undefined) [MERAFLOXACIN] | 0.2 µg/mL (≈ 0.527 µM)
30 | CC1COc2c(N3CCC4(CCN(C)C4)C3)c(F)c(N)c3c(=O)c(C(=O)O)cn1c23 (centres undefined) | 0.4 µg/mL (≈ 0.96 µM)
31 | O=C(O)c1cn(C2CC2)c2c(F)c(N3CCC4(CCNC4)C3)c(F)cc2c1=O (centres undefined) | 0.2 µg/mL (≈ 0.514 µM)
32 | CCn1cc(C(=O)O)c(=O)c2cc(F)c(N3CCNCC3)cc21 [NORFLOXACIN] | 0.1 µg/mL (≈ 0.313 µM)

Tested on: Escherichia coli
Assay: Evaluated for minimum inhibitory concentration against gram-negative bacteria Escherichia coli Vogel
Type: functional
Settings: not given
Summary of the method: as §1

Row | Compound | MIC
33 | CCn1cc(C(=O)O)c(=O)c2cc(F)c(N3CCC4(CCNC4)C3)nc21.Cl (centres undefined) | 0.8 µg/mL
34 | CCNCC1CCN(c2c(F)cc3c(=O)c(C(=O)O)cn(CC)c3c2F)C1 (centres undefined) [MERAFLOXACIN] | 0.1 µg/mL (≈ 0.264 µM)
35 | CC1COc2c(N3CCC4(CCN(C)C4)C3)c(F)c(N)c3c(=O)c(C(=O)O)cn1c23 (centres undefined) | 0.4 µg/mL (≈ 0.96 µM)
36 | O=C(O)c1cn(C2CC2)c2c(F)c(N3CCC4(CCNC4)C3)c(F)cc2c1=O (centres undefined) | 0.2 µg/mL (≈ 0.514 µM)
37 | CCn1cc(C(=O)O)c(=O)c2cc(F)c(N3CCNCC3)cc21 [NORFLOXACIN] | 0.1 µg/mL (≈ 0.313 µM)

Tested on: not listed separately
Assay: Evaluated for minimum inhibitory concentration against […] bacteria […] SV-1
Type: functional
Settings: not given
Summary of the method: as §1

Row | Compound | MIC
38 | CCn1cc(C(=O)O)c(=O)c2cc(F)c(N3CCC4(CCNC4)C3)nc21.Cl (centres undefined) | 0.8 µg/mL
39 | CCNCC1CCN(c2c(F)cc3c(=O)c(C(=O)O)cn(CC)c3c2F)C1 (centres undefined) [MERAFLOXACIN] | 0.1 µg/mL (≈ 0.264 µM)
40 | CC1COc2c(N3CCC4(CCN(C)C4)C3)c(F)c(N)c3c(=O)c(C(=O)O)cn1c23 (centres undefined) | 0.4 µg/mL (≈ 0.96 µM)
41 | O=C(O)c1cn(C2CC2)c2c(F)c(N3CCC4(CCNC4)C3)c(F)cc2c1=O (centres undefined) | 0.1 µg/mL (≈ 0.257 µM)
42 | CCn1cc(C(=O)O)c(=O)c2cc(F)c(N3CCNCC3)cc21 [NORFLOXACIN] | 3.1 µg/mL (≈ 9.71 µM)

Tested on: Staphylococcus aureus
Assay: Evaluated for minimum inhibitory concentration against […] bacteria Staphylococcus aureus UC-76
Type: functional
Settings: not given
Summary of the method: as §1

Row | Compound | MIC
43 | CCn1cc(C(=O)O)c(=O)c2cc(F)c(N3CCC4(CCNC4)C3)nc21.Cl (centres undefined) | 0.4 µg/mL
44 | CCNCC1CCN(c2c(F)cc3c(=O)c(C(=O)O)cn(CC)c3c2F)C1 (centres undefined) [MERAFLOXACIN] | 0.05 µg/mL (≈ 0.132 µM)
45 | CC1COc2c(N3CCC4(CCN(C)C4)C3)c(F)c(N)c3c(=O)c(C(=O)O)cn1c23 (centres undefined) | 0.1 µg/mL (≈ 0.24 µM)
46 | O=C(O)c1cn(C2CC2)c2c(F)c(N3CCC4(CCNC4)C3)c(F)cc2c1=O (centres undefined) | 0.025 µg/mL (≈ 0.0642 µM)
47 | CCn1cc(C(=O)O)c(=O)c2cc(F)c(N3CCNCC3)cc21 [NORFLOXACIN] | 0.4 µg/mL (≈ 1.25 µM)

Tested on: Enterococcus faecalis
Assay: Evaluated for minimum inhibitory concentration against gram-positive bacteria Staphylococcus faecalis MGH-2
Settings: not given

Row | Compound | MIC
48 | CCn1cc(C(=O)O)c(=O)c2cc(F)c(N3CCC4(CCNC4)C3)nc21.Cl (centres undefined) | 1.6 µg/mL
49 | CCNCC1CCN(c2c(F)cc3c(=O)c(C(=O)O)cn(CC)c3c2F)C1 (centres undefined) [MERAFLOXACIN] | 0.1 µg/mL (≈ 0.264 µM)
50 | CC1COc2c(N3CCC4(CCN(C)C4)C3)c(F)c(N)c3c(=O)c(C(=O)O)cn1c23 (centres undefined) | 0.4 µg/mL (≈ 0.96 µM)
51 | O=C(O)c1cn(C2CC2)c2c(F)c(N3CCC4(CCNC4)C3)c(F)cc2c1=O (centres undefined) | 0.4 µg/mL (≈ 1.03 µM)
52 | CCn1cc(C(=O)O)c(=O)c2cc(F)c(N3CCNCC3)cc21 [NORFLOXACIN] | 3.1 µg/mL (≈ 9.71 µM)

Tested on: Escherichia coli
Assay: In vivo protective dose was determined in mouse protection assay in Escherichia coli Vogel after subcutaneous administration
Type: functional
Settings: sc, read-out: PD50
Summary of the method: as §2

Row | Compound | ED50
53 | CCn1cc(C(=O)O)c(=O)c2cc(F)c(N3CCC4(CCNC4)C3)nc21.Cl (centres undefined) | 28 mg/kg
54 | O=C(O)c1cn(C2CC2)c2c(F)c(N3CCC4(CCNC4)C3)c(F)cc2c1=O (centres undefined) | 7 mg/kg

Tested on: Escherichia coli
Assay: Evaluated for minimum concentration needed to produce linear DNA at an intensity relative to oxolinic acid at 10 mg/mL. by gyrase mediated cleavage of DNA in Escherichia coli 560.
Type: functional
Settings: read-out: MIC

Row | Compound | minimum concentration for gyrase-mediated DNA cleavage
55 | CCn1cc(C(=O)O)c(=O)c2cc(F)c(N3CCC4(CCNC4)C3)nc21.Cl (centres undefined) | 5 µg/mL
56 | CCNCC1CCN(c2c(F)cc3c(=O)c(C(=O)O)cn(CC)c3c2F)C1 (centres undefined) [MERAFLOXACIN] | 2.5 µg/mL
57 | CC1COc2c(N3CCC4(CCN(C)C4)C3)c(F)c(N)c3c(=O)c(C(=O)O)cn1c23 (centres undefined) | 1 µg/mL
58 | O=C(O)c1cn(C2CC2)c2c(F)c(N3CCC4(CCNC4)C3)c(F)cc2c1=O (centres undefined) | 0.1 µg/mL
59 | CCn1cc(C(=O)O)c(=O)c2cc(F)c(N3CCNCC3)cc21 [NORFLOXACIN] | 5.2 µg/mL
